Test system: MS2 coat protein
Experiment: apparent Kd, MS2 coat protein; higher = weaker binding; RNA-MaP array
Procedure, shortened: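 In Tris-HCl pH 7.5 buffer with KCl, MgCl2, BSA, DTT, tRNA and Tween20, with or without input ligand, fluorescently labeled MS2 coat protein at 1.5 nM to 3 μM was incubated at room temperature with designed RNAs. The RNAs had been transcribed on an Illumina sequencing chip from sequenced DNA templates, and incubation ran 0.8–1.5 h at the lowest to 10–20 min at the highest concentrations. Apparent Kd is the median of binding-curve fits for individual clusters. Designs measured on fewer than 10 clusters were excluded.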

[1] = designed as: OFF switch for flavin mononucleotide, no ligand
[2] = ligand present: flavin mononucleotide, designed as: OFF switch for flavin mononucleotide
[3] = designed as: ON switch for flavin mononucleotide, no ligand
[4] = ligand present: flavin mononucleotide, designed as: ON switch for flavin mononucleotide
[5] = designed as: OFF switch for theophylline, no ligand
[6] = ligand present: theophylline, designed as: OFF switch for theophylline
[7] = designed as: ON switch for theophylline, no ligand
[8] = ligand present: theophylline, designed as: ON switch for theophylline

Row | Sequence | apparent Kd [1] | apparent Kd [2] | also measured
1 | AAAGCAGUAGGAUAUACAGUCAUCCGACAGAUAGCGUAAAGACAUGAGGAUCACCCAUGUAGAAGGACUGUAAA | 6.35 nM | 6.28 nM | 
2 | UACAUGAGGAUCACCCAUGUCAAUUGUAGAUCGCUCAACGGCAGAAGGCGCAACCCGAUCGGGAGCGAGGAUAUGCCUCGUUAA | 26.5 nM | 27.1 nM | 
3 | AGCCGUUGGGAUAGACAUGAGGAUCACCCAUGUAAAAGCGAAGAGGAUAUCAGAAUUAAGACAACAGAGAAGGCAUAAAUACAA |  |  | apparent Kd [3]: 38.1 nM; apparent Kd [4]: 28.3 nM
4 | GAUACAUGAGGAUCACCCAUGUGGGAAAUUCAUCUCAUUAAGAAGGAUAUGCAUCUAAAACUGGAGCAGAAGGUCUGUAUCCCG | 87 nM | 55.9 nM | 
5 | UAGACAAAACAGAAGGAAUGAAGUAGAACAACAAUAGGAUAUGUAUAAAAGUAUACAUGAGGAUCACCCAUGUUACCAACAUGA |  |  | apparent Kd [3]: 11.3 nM; apparent Kd [4]: 9.34 nM
6 | CAUCCACCUGAAGCCUCCCAAUUCCUCGAUACCAGAGGAUUAAGACUCCCUUGGCAGCGAGCUACAUGAGGAUCACCCAUGUGCC |  |  | apparent Kd [5]: 19.1 nM; apparent Kd [6]: 23.9 nM
7 | ACCAUGUAAGGAUAUCACAAGUUGAGUAGUUCGUUUGGGUGUGAGAAGGUACAUGAGGAUCACCCAUGUUCUGG | 154 nM | 237 nM | 
8 | GGCCUCACAUGAGGAUCACCCAUGUUACUACUUGUUCGAUUGGAGGAUAUCUCUAGAAUUUACUGAGAGAAGGCCAAUAUGGGA | 236 nM | 191 nM | 
9 | UAAAUUGAAGGAUAUACAUGAGGAUCACCCAUGUAAGAAAUACAUGAAAAUAACAACAGUAGAAGGUCAAAACU | 15.9 nM | 12.7 nM | 
10 | AUGUGAGGACAUGAGGAUCACCCAUGUCGGGAACCUCUCGCAGAGGAUAUUCGAGAAGCAACGUUGAAGAAGGCUGGCGAAACC | 18.1 nM | 13.7 nM | 
11 | AUAAUCAAAGGAUAUGGCUAAGCACACAUGAGGAUCACCCAUGUGAUCGUUCGUACAGUUCCAGAAGGUUGGUCCA | 15 nM | 13.3 nM | 
12 | CUGUACAUGAGGAUCACCCAUGUUAGACCAGCUUAAAAUAUAAGAAGGUUGAGGGCUUGACCAACAAAGGAUAUUAUGUGACCA |  |  | apparent Kd [3]: 27.7 nM; apparent Kd [4]: 18.1 nM
13 | GCUCUAAGGGAGAAGGUCAUGUCGCAUCUUAGCGUUCACAUGAGGAUCACCCAUGUUAACUGUGUGAAGGAUAUCCUAGGCUGU |  |  | apparent Kd [3]: 358 nM; apparent Kd [4]: 125 nM
14 | CGGGAACGAUAUGAUACCAGCCUGCGAAAGAAUGCUUAGUACAUGAGGAUCACCCAUGUAGGCCCUUGGCAGCAUCGACUCAAGU |  |  | apparent Kd [5]: 14.8 nM; apparent Kd [6]: 19.7 nM
15 | UAAGUGCUCACAUGAGGAUCACCCAUGUAUUUACUUAUGAGGAGAAGGAUCAAGGAGCAGCGGUGAUAGGAUAUCCUAAUAGAA |  |  | apparent Kd [3]: 33 nM; apparent Kd [4]: 23.6 nM
16 | UUAUGUCGGUAGGAUAUUAGACGUGGUUAUACGUAAGAAGGACCAACAUGAGGAUCACCCAUGUGAGAUAGUUC | 14.4 nM | 24.7 nM | 
17 | AUUAGGCGGCAGAAGGCCCAUACCCGGACAUGAGGAUCACCCAUGUACUCGUUUCGCCAUAUCAGGGAGGAUAUGCCAACAACU | 17.5 nM | 15.8 nM | 
18 | GAAUGUUGGAAGAAGGCACGCCCUGCAUGGCGGUGAGGAUAUUCCGUACUUGGAGUGGAAACAUGAGGAUCACCCAUGUAAGUA | 36.8 nM | 37 nM | 
19 | CGUAUAGCAGGAUAUUGCAGCCGGCACAUGAGGAUCACCCAUGUCGAUGGUCCGCCAUAGCAAGAAGGGCUAGUAG | 85.7 nM | 57.1 nM | 
20 | GUCCUUAUAACAUGAGGAUCACCCAUGUAAUUCAAUCUGCGAGAGGAUAUGUCUGAGCAUCCCACACAGAAGGCUCCGGAACAG | 22.8 nM | 20.1 nM | 
21 | UUACGGCAAGGAUAUACAUGAGGAUCACCCAUGUACUCUUUAUAAAUUAGUCAGCAUGGUAGAAGGUGCCGCUA | 9.04 nM | 11 nM | 
22 | UGACCACAUGAGGAUCACCCAUGUCAGGAUAUAGGUACACUGGUACAGCCUUUUCGGCCUAGAAGGGACUCUCU | 9.09 nM | 8.42 nM | 
23 | AUGAUAUGGGACAUGAGGAUCACCCAUGUCGGCUUUGUCACGCAGGAUAUUGCGACUCAAAUCGUCAAGAAGGGCGGAGACUCC | 21.5 nM | 19.6 nM | 
24 | AGGAGCGGAAUAGGAUAUUGUAGAUAUAUCAAACAAGAAGGAUUAGCUAACAUGAGGAUCACCCAUGUGGGAUCAAACUCACUC | 82.7 nM | 127 nM | 
25 | UCGGCUUCCCAAGGAUAUGAGGUGCUUAUCGACAUGAGGAUCACCCAUGUAAAACUAGCUGCCAUUCAGAAGGUGGACACGCGC |  |  | apparent Kd [3]: 17 nM; apparent Kd [4]: 7.78 nM
26 | CAUGCUAACAUGAGGAUCACCCAUGUUCCGGCGUAAACUGCACAGGAUAUCGAGAAUUUACAAGCCGAGAAGGGUGCGUAGCAU |  |  | apparent Kd [3]: 195 nM; apparent Kd [4]: 71.7 nM
27 | CAUUUACAUGAGGAUCACCCAUGUUAGUAAUGCUGAGGAUAUGGUCCACGCUCCUAUUUACCAGAAGGCAGUCUUG |  |  | apparent Kd [3]: 19.2 nM; apparent Kd [4]: 13.8 nM
28 | UAGACUCAGUAGAAGGAUGAUAUUACGAUAUAACGUGACAUGAGGAUCACCCAUGUCUUCUGGUCAUAGGAUAUACGCGAAAUG |  |  | apparent Kd [3]: 45.6 nM; apparent Kd [4]: 21.3 nM

Row | Sequence | apparent Kd [1] | apparent Kd [2] | also measured
29 | UACAUACAUGAGGAUCACCCAUGUUGCGAUACCAGCGAAAGAGACCGCCCUUGGCAGCGCUCAUUUAGUUCCAUUCUUGAUCGAA |  |  | apparent Kd [7]: 14.3 nM; apparent Kd [8]: 25.1 nM
30 | UCUAUUAACUAAGGAUAUAGAACAGGCCGGAUUUUGUUGCGUCUGACAUGAGGAUCACCCAUGUUCUAGAAGGUAGACUGCUGC | 13.3 nM | 11.7 nM | 
31 | UGCCUAUACCGAGGAUAUUACGUCAGAUGUGUGUAAGAAGGCGGGUUCCGAUCAACAUGAGGAUCACCCAUGUAUCUUUACGGC |  |  | apparent Kd [3]: 24.5 nM; apparent Kd [4]: 8.72 nM
32 | AUCAUCAGUUCGGCCGCCACUGUUUGGCACAGUUGUAUCGUACAUGAGGAUCACCCAUGUCACCACAGGACCGGGAACGCCGUCG |  |  | apparent Kd (designed as: OFF switch for tryptophan, no ligand): 16.1 nM; apparent Kd (ligand present: tryptophan, designed as: OFF switch for tryptophan): 17.3 nM
33 | CGGGCACAUGAGGAUCACCCAUGUAAGGAUAUGAACAGUUUUCACAGAGUUUCACUAUUCAGAAGGUACGUUUC | 24.2 nM | 20.8 nM | 
34 | CGUCCACAUGAGGAUCACCCAUGUACACGCGAUCAAGGAUAUCGCGAUAACACAAUAGUGCGAGAAGGUGAUGUAC |  |  | apparent Kd [3]: 148 nM; apparent Kd [4]: 79.6 nM
35 | UCUCAGUGAGGAUAUCGAACAGACCUUUGUGUGCUAAUUUUCGAGAAGGCACAUGAGGAUCACCCAUGUGACUC | 54.6 nM | 49.7 nM | 
36 | ACCCAACAUGAGGAUCACCCAUGUGCAUGCCUCGGAGGAUAUGACCUCAUUCAUCUUUGAUCAGAAGGCCGAUCGC |  |  | apparent Kd [3]: 113 nM; apparent Kd [4]: 26 nM
37 | CUUACACAUGAGGAUCACCCAUGUCAUGAUACCAGCCAAUACACUGGCCCUUGGCAGCAUCUCAGCCUCAGCUACAUUGACUGAC |  |  | apparent Kd [7]: 19.9 nM; apparent Kd [8]: 27.1 nM
38 | ACAAGCCGAGGAUAUACAAGAAAGGCAAGACUGAUAAGAUAACAUGAGGAUCACCCAUGUAGAAGGCGGAAUAC | 10.4 nM | 14.1 nM | 
39 | CGAUCCUUGCAGAAGGACUAAAACCAAAUACCAGUAGGAUAUGCAACAUGAGGAUCACCCAUGUGACGAAGGAUGCGGGAAAUA | 8.82 nM | 8.69 nM | 
40 | AUAUUCGUUCAGGAUAUGUUAAGCUCACGCCUAACAGAAGGGAAUACAUGAGGAUCACCCAUGUGGUGAUGGGA | 498 nM | 426 nM | 
41 | CAACGGUUAGAGAAGGCAUAGUAAAGAAUUCAAUGAGGAUAUCUAAAGAAAUGUAUAGGUCUUUUACAUGAGGAUCACCCAUGU | 17.6 nM | 9.47 nM | 
42 | UCCGUUGUAGGAUAUACAUGAGGAUCACCCAUGUAAUGUGGGCAAUUAUAAACUUACUGUAGAAGGACAGAGUG | 493 nM | 555 nM | 
43 | CCGACCCAAGGAUAUACAUGAGGAUCACCCAUGUAUAAAAUAUACCAAGGUAAAAUAUGUAGAAGGAGGAUAUG | 6.54 nM | 6.17 nM | 
44 | UCAGCACAUGAGGAUCACCCAUGUCGUGAUACCAGCCUGUGCGAAGGCCCUUGGCAGCACAGUCCCGAUUUGCUUAUAUGCACUU |  |  | apparent Kd [7]: 35.7 nM; apparent Kd [8]: 36.9 nM
45 | GAUACUACAUAGAAGGUACCGAUGAGCAAUUAACAAUGUGCGGCAACAUGAGGAUCACCCAUGUGUAAGGAUAUAUGCAGAACA | 20.9 nM | 15.5 nM | 
46 | CCUUGUGUGAAGGAUAUAGGUUUAUGUUUCUGUCUAGAAGGUCACACAUGAGGAUCACCCAUGUAUAUCCUAGA | 18.3 nM | 51.6 nM | 
47 | UUACCAGCAGGAUAUUCAUCUGUUAACAUGAGGAUCACCCAUGUCUCGUGAUCGAACUAGGAAGAAGGGCUUAUAC | 74.4 nM | 77.3 nM | 
48 | AGGCGCAACGUAGGAUAUACCGGCAUUGUCCAAGUAGAAGGACGUUGUGAUCGCUAGGUAACAUGAGGAUCACCCAUGUCUUAC |  |  | apparent Kd [3]: 6.96 nM; apparent Kd [4]: 5.8 nM
49 | GAAAACGAUCCCAAUACAUGAGGAUCACCCAUGUGGUGCAGUCAGGAUAUCACUACACCAAAACUUGAGAAGGGACACAUCGCC | 347 nM | 318 nM | 
50 | GUAAGACAAGGCAAGGAUAUGCCCUAAUGGACAUGAGGAUCACCCAUGUGGUUGCAUAAUCAAAAGCAGAAGGUGCUACAACACGG |  |  | apparent Kd [3]: 48.3 nM; apparent Kd [4]: 38.8 nM
51 | UUGUGACAUGAGGAUCACCCAUGUGAGGAUAUUCUGCUUGUGGAUAGUACGACUUGAUGAAGAAGGCACGUUAU | 34.7 nM | 33.3 nM | 
52 | CUCAAGUAAGGAUAUAUUCACGCUCGUAAUUAGUGUCGCGCAUAGAAGGUACAUGAGGAUCACCCAUGUCAUGU |  | 18.4 nM | 
53 | CACGCGGAGUUAGGAUAUAACGAUUGUCAGCCGUUAGAAGGAACCCAUCGCAAAUCUACGUCUAACAUGAGGAUCACCCAUGUU |  |  | apparent Kd [3]: 6.85 nM; apparent Kd [4]: 5.7 nM
54 | UAGAGCGGCAACAUGAGGAUCACCCAUGUGGGCGAUGAGGCUCAGGAUAUACACCACCGCUGGACGUAGAAGGGAGACUCGCCG | 41.1 nM | 20.1 nM | 
55 | CGUGGGUGUGAGCCACAUGAGGAUCACCCAUGUCACAACGUGAGAAGGAACAGGCCCUGUGUCGGUUAGGAUAUCAAACCCUUA | 142 nM | 27.3 nM | 

From the EternaBench riboswitch data
